D1 mod – D1 dopamine receptor (human) allosteric modulation. HEK293 D1, CRE-luciferase, dopamine EC30 potentiation; actives deviate in either direction. B-score at 10 µM. 58,000 tested, 5.9% active;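 active = luminescence count or its row- and column-corrected plate score outside the 99.7% band of the plate's sample wells, on either side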
RORa activator – RORA (human) activation | P35398 | CHO-K1 Gal4-RORA LBD luciferase reporter, luminescence; percent increase over mock-subtracted basal signal | activation, % at 10 µM | 65,000 tested, 1.5% active | AID 560;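 active = activation above the mean of all tested compounds plus 3 SD, cut at about 49% in these data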;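 note: 0% = DMSO-treated RORA cells and 100% = added signal equal to DMSO minus mock-transfected cells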
Target sequence (P35398 whole entry, looked up, the tested form may be a part): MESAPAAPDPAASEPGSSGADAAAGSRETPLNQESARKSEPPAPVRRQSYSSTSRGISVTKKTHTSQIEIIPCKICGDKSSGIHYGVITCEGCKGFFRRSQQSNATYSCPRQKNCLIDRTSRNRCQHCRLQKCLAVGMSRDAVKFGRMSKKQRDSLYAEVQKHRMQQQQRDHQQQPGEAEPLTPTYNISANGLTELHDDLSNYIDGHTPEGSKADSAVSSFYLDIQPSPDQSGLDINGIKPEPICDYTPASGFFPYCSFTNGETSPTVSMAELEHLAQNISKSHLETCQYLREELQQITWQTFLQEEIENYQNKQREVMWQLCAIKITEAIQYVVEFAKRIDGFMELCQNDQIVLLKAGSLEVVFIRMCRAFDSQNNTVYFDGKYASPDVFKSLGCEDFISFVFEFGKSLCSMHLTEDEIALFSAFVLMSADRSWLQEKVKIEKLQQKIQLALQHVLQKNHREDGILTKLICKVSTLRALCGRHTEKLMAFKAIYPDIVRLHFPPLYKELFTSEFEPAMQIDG
M1 ag – activates the M1 muscarinic receptor | CHO-M1 cells, Fluo-4 calcium fluorescence, agonist mode; hits give high values | B-score at 10 µM | 64,000 tested, 3% active | AID 626;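 active = fluorescence rise, raw or as B-score row- and column-corrected plate score, outside the 99.7% band of its plate's samples, either direction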
SF-1 act – SF-1 (human) activation; CHO-K1 Gal4-SF-1 LBD luciferase reporter; % increase over DMSO SF-1-specific signal; 65,000 tested, 1.9% active; AID 522; Q13285; activation, % at 10 µM;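 active = activation above the mean activation of all tested compounds plus 3 SD, cut at about 50% in these data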
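Material: Gal4–SF-1 LBD one-hybrid luciferase reporter in CHO-K1 cells | Amount: 4,000 cells per well | Compound dosing: 10 µM single point, 1% DMSO | Schedule: 20 h compound treatment, 37 °C | Measured by: SteadyLite luciferase luminescence | Evaluation: Percent activation versus DMSO | Control set: DMSO-treated SF-1-transfected cells as negative, DMSO-treated mock-transfected cells lacking SF-1 as background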
M1 antagonist – antagonists of rat M1 muscarinic receptor | AID 628 | P08482 | CHO-M1 cells, Fluo-4 calcium, ACh EC80 antagonist mode; hits give low values | 64,000 tested, 3.4% active | B-score at 10 µM;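 active = calcium fluorescence response, raw or row-and-column corrected B-score, differing from the plate sample mean either way at a set confidence level, mostly lower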
Htt clearance – mutant huntingtin protein clearance | HeLa Exon1htt(103Q)mCFP, aggregate imaging; zero = plate's median compound well | inhibition, % at 1.5 µM | 47,000 tested, 0.42% active | AID 853;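 active = inhibition of aggregate fluorescence above about 70%, also judged a hit by eye on the cell image, limit read from the data, passing the limit was not always enough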;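 note: cells exposed to compound for three days before fixation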
M1 antag conf – M1 muscarinic receptor (rat) antagonism, confirmed; shares compounds with M1 antagonist; CHO-M1 cells, Fluo-4 calcium, ACh EC80 antagonism; hits give low values; calcium response (max-min fluorescence) at 10 µM; 1,700 tested, 43% active;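 active = calcium response below the same-plate mean of wells given acetylcholine alone at its 80%-effect dose, minus 3 SD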;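 note: raw fluorescence intensity difference in arbitrary instrument units and not normalized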
mGluR4 antag – acts on human mGluR4 in M1 antagonist selectivity test | shares compounds with M1 antagonist | fluorescence response (max-min) at 10 µM | CHO-mGluR4 calcium flux, Fluo-4 fluorescence, glutamate EC80; hits give low values | AID 678 | 1,700 tested, 0.9% active;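 active = fluorescence response below the plate's average for near-maximal glutamate wells, less 3 SD of those wells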;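 note: raw unnormalized fluorescence span taken in the window right after glutamate addition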
D1 PAM confirm – D1 receptor (human) allosteric modulation, confirmed. shares compounds with D1 mod. HEK293 D1 CRE-luciferase, dopamine EC30 potentiation; hits give high values. luminescence at 10 µM. 2,200 tested, 88% active. AID 642;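 active = luminescence in either of two replicates above the same-plate mean plus 3 SD of the low-dose dopamine control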
D1 no dopamine – D1 (human) signaling in absence of dopamine; shares compounds with D1 mod; HEK293 D1 CRE-luciferase, luminescence, no dopamine; hits give high values; luminescence at 10 µM; 1,900 tested, 0.8% active; in the data active = luminescence above about 3900
Isoprot counter – alters isoproterenol CRE-luciferase response in HEK293 cells; shares compounds with D1 mod; HEK293 D1 CRE-luciferase, isoproterenol EC30 counter-screen; AID 647; calls only at 10 µM; 2,200 tested, 63% active;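 active = luminescence in either replicate above plate mean of wells with a partly effective reference agonist dose plus 3 SD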;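 note: isoproterenol raises cAMP through native beta-adrenoceptor Gs so signal bypasses D1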
The depositor's hits bear a star; i = inactive; nt = no result shown; + = active, no number. Shown are actives, neighbours in structure and some others; about 11% of the full set was active somewhere.

SMILES | D1 mod | RORa activator | M1 ag | SF-1 act | M1 antagonist | Htt clearance | M1 antag conf | mGluR4 antag | others
Nc1nc(CN2CCN(c3ccccc3)CC2)nc(N2CCCc3ccccc32)n1 | 4* | -13 | -0.12 | 0 | -3.1* | nt | 659 | 252 | D1 PAM confirm=8864*;D1 no dopamine=1484;Isoprot counter=i
O=C(Nc1ccc(NC(=O)C2CC2)nc1)c1ccccn1 | -3.8 | 8 | 1.9 | 13 | 0.55 | -3 | nt | nt
Oc1ccc(Nc2nc(NCC3CCCO3)c3ccccc3n2)cc1 (configuration not stated) | -2.9* | 6 | 0.6 | -5 | -5.7* | 10 | 483* | 237
CCN(C#N)c1nc(NC(C)C)nc(NC(C)C)n1 | 9.7* | -23 | 0.43 | 4 | -3.5* | 26 | 607 | 246 | D1 PAM confirm=22184*;D1 no dopamine=1544;Isoprot counter=+
CCN1CCCC1CNC(=O)c1cc(NC(C)=O)c(N(C)C)cc1OC (configuration not stated) | 0.42 | -2 | 0.42 | 1 | 0.055 | nt | nt | nt
CN1CCN(CC#CCn2c3ccccc3c3ccccc32)CC1 | -1.7 | 8 | 1.3 | 6 | -13* | 29 | 229* | 219
O=Cc1cn(CC(=O)N2CCOCC2)c2ccccc12 | nt | nt | nt | nt | nt | 29 | nt | nt
O=C(Nc1sccc1C(=O)N1CCOCC1)c1cccnc1 | -0.42 | -2 | -0.14 | 2 | -5.1* | nt | 623 | 245
CC1CCC(NC(=O)CN2C(=O)C3CCCN3c3ncc(Cl)cc32)CC1 (configuration not stated) | 0.056 | 0 | 1.1 | 2 | -0.31 | -107 | nt | nt
CCOC(=O)CN(C(=O)CSc1nnc(-c2ccncc2)n1CCCN(C)C)c1ccccc1 | -1.5 | 5 | 0.28 | 6 | -1.4* | nt | 611 | 249
CCN1CCN(c2nc3c(c(=O)[nH]c(=O)n3C)n2CCSc2nc3ccccc3s2)CC1 | 0.97 | 17 | -0.31 | -4 | 1.4 | nt | nt | nt
Cc1cc(C)cc(OCC(=O)Nc2ccc(N3CCCC3)cc2)c1 | 0.69 | -7 | -0.37 | -8 | -7.6* | nt | 155* | 243
Cc1ccc(-n2ncc(C#N)c2/N=C/N2CCCCCC2)cc1 | 20* | 6 | 0.5 | 10 | -2* | nt | 560* | 196 | D1 PAM confirm=17800*;D1 no dopamine=1536;Isoprot counter=+
COc1cccc(NC(=O)c2oc3ccccc3c2NC(=O)c2ccc3c(c2)OCO3)c1 | 0.84 | 23 | -0.31 | -3 | 0.17 | nt | nt | nt
O=S(=O)(Nc1ccc(S(=O)(=O)N2CCCCC2)cc1)c1cccs1 | -0.83 | 2 | -0.0048 | 10 | -0.063 | -27 | nt | nt
COc1nc(-c2ccc(Cl)cc2)ccc1-c1noc(-c2ccco2)n1 | -0.1 | -12 | 0.86 | -14 | 0.67 | -53 | nt | nt
Nc1nc(SCC(=O)NCCCN2CCOCC2)nc2sc3c(c12)CCC3 | -1.3 | -16 | -0.083 | -1 | -0.00057 | nt | nt | nt
CCSc1nc2c(c(=O)n1Cc1ccccc1)SC(C)C2 (configuration not stated) | 3.4* | 16 | 1.1 | 4 | -3.7* | nt | 373* | 245 | D1 PAM confirm=11532*;D1 no dopamine=1552;Isoprot counter=i
Cc1noc(C)c1COC(=O)c1ccc(S(=O)(=O)NCc2ccco2)cc1 | -0.4 | -9 | -0.15 | 13 | -2.6* | nt | 371* | 194
Cc1ccc(N2C(=O)C(Cl)=C(Nc3c(C)n(C)n(-c4ccccc4)c3=O)C2=O)cc1 | -0.85 | 6 | 0.098 | -5 | -5.7* | -66 | 133* | 265
O=C1CC(N2CCN(Cc3ccc4c(c3)OCO4)CC2)C(=O)N1CCc1ccccc1 (configuration not stated) | 2.5* | 6 | -2.5 | -19 | -1.2* | nt | 482 | 220 | D1 PAM confirm=4952;D1 no dopamine=960;Isoprot counter=i
Cc1nnc2n(Cc3ccccc3)c(=O)c3c4c(sc3n12)CN(Cc1ccccc1)CC4 | 0.7 | -14 | -0.46 | -5 | -0.079 | nt | nt | nt
c1cncc(-c2nc(NCc3ccco3)c3ccccc3n2)c1 | 7.3* | 6 | 1.4 | 0 | -2.7* | 45 | 498* | 228 | D1 PAM confirm=11656*;Isoprot counter=+
Cc1nn(C)c(C)c1/C=N/O | nt | nt | nt | nt | nt | -116 | nt | nt
C=CCn1c(N)cc(=O)nc1SCC(=O)N1CCN(c2ccc(F)cc2)CC1 | -0.29 | 10 | 0 | -3 | 0.3 | nt | nt | nt
SMILES | D1 mod | RORa activator | M1 ag | SF-1 act | M1 antagonist | Htt clearance | M1 antag conf | mGluR4 antag | others
CN(Cc1ccccc1)Cc1nc2c(c(=O)n(C)c(=O)n2C)n1Cc1ccc(F)cc1 | -0.14 | -3 | 0.3 | -11 | -2.6* | 16 | 657 | 223
CCCCn1c(NC(=O)c2ccccc2)c(C#N)c2nc3ccccc3nc21 | -1.3 | 7 | nt | 3 | nt | nt | nt | nt
CCOC(=O)Nc1ccc2c(c1)N(C(=O)CCN1CCOCC1)c1ccccc1S2 | 4.8* | -24 | -0.56 | -8 | -6.5* | nt | 434* | 236 | D1 PAM confirm=10492*;D1 no dopamine=1592;Isoprot counter=+
CCOCCn1c(CN2CCOCC2)nc2c1c(=O)[nH]c(=O)n2C | -0.37 | 9 | -1.5 | 4 | 0.21 | nt | nt | nt
CN(CCC#N)C(=O)COC(=O)c1ccc(Cl)c(S(N)(=O)=O)c1 | 0.79 | -4 | 0.32 | 1 | -12* | -11 | 642 | 226
O=C(NC1CCCCC1)c1ccc(S(=O)(=O)N2CCOCC2)cc1 | -0.35 | 14 | -0.43 | -10 | -0.12 | 40 | nt | nt
Cc1ccc(N2C(=O)c3ccc(C(=O)N4CCN(c5cccc(C)c5C)CC4)cc3C2=O)cc1 | nt | nt | nt | nt | nt | 47 | nt | nt
CC1=C(C(=O)Nc2cccnc2)C(c2ccc(C(C)C)cc2)n2ncnc2N1 (configuration not stated) | 0.73 | 5 | -0.079 | 2 | 0.73 | nt | nt | nt
COc1nc(Nc2ccc(OC)c(Cl)c2)nc(OC)n1 | 4.3* | -2 | -0.11 | 6 | -1.2* | -63 | 603 | 255 | D1 PAM confirm=10816*;D1 no dopamine=1484;Isoprot counter=+
Cn1c(Cn2c(=O)sc3ccccc32)nnc1SCC(=O)NCc1ccccc1Cl | -0.023 | -15 | -0.96 | -24 | -0.68 | nt | nt | nt
O=C1CC(Cc2ccccc2)C(=O)N1CCCn1ccnc1 (configuration not stated) | 0.4 | nt | 0.55 | nt | -2.8* | nt | 614 | 186
COCCN(C(=O)Cn1nnc2ccccc21)C(C(=O)NC1CCCC1)c1cccc(OC)c1OC (configuration not stated) | -1.1 | -16 | -0.32 | 3 | -3.9* | nt | 600 | 217
CCOC(=O)C1CCN(S(=O)(=O)c2cc(Br)cc3c2N(C(C)=O)C(C)C3)CC1 (configuration not stated) | 4.6* | -8 | 0.43 | -1 | -2.3* | nt | 519 | 200 | D1 PAM confirm=8392*;D1 no dopamine=1388;Isoprot counter=+
Cc1ccc(-c2noc(CCCC(=O)Nc3cccnc3)n2)cc1 | -2.1 | -53 | -2.1 | -43 | -0.35 | nt | nt | nt
